From ChEMBL document CHEMBL4145692, “Discovery of a Locally and Orally Active CXCL12 Neutraligand (LIT-927) with Anti-inflammatory Effect in a Murine Model of Allergic Airway Hypereosinophilia” (J Med Chem, 2018) come the findings set out here.

A word on the inhibition: it is the change of the read-out against control, counted positive when it falls. The term Ki denotes a measure of affinity in units of concentration, obtained from inhibition or displacement.

Data set [1] can be described thus: Kinetic solubility in pH 7.4 HEPES-BSA buffer at 5 uM incubated for 24 hrs at 20 degC by HPLC method. It counts as physicochemical. The conditions noted are these: read-out: Kinetic_solubility. The method in brief:
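Compound added from 10 mM DMSO stock to 5 μM in pH 7.4 HEPES-BSA buffer (1 g/L BSA), shaken 24 h at 20 °C. After centrifugation, supernatant concentration measured by HPLC against 5 and 10 μM standards.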

Data set [2] concerns the target T1, Stromal cell-derived factor 1 (Homo sapiens, UniProt P48061). The experiment in a line: Binding affinity to Texas Red-labelled CXCL12 (unknown origin) assessed as inhibition of CXCL12-Texas Red binding to EGFP-labeled human CXCR4 expressed in HEK293 cell membranes at 3 uM pre-incubated for 1 hr by FRET-based binding assay. Put shortly:
(§1)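 HEK-293 cells stably expressing human EGFP-CXCR4, 10⁶ cells/ml in HEPES buffer pH 7.4 with 0.1% BSA, 21 °C. CXCL12-Texas Red (100 nM) was preincubated 1 h at room temperature with compound or DMSO, then added at t=150 s. FRET read as loss of EGFP emission at 510 nm (excitation 470 nm) up to equilibrium. Ki from dose-response curves.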

For data set [3], the system named is Mus musculus. The experiment in a line: Toxicity in Balb/c mouse model of hypereosinophilia assessed as reduction in body weight at 12.6 umol/kg, ip dosed daily 2 hrs before allergen challenge for 3 days and measured 24 hrs after last dose. It is filed as organism-based. Further details: scale not given: the % may be the effect or the level left. Conditions: in vivo. The method in brief:
(§2)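 Same OVA model with i.p. dosing 2 h before each of the three challenges: neutraligands 350 μmol/kg in PBS/CMC 1%, AMD3100 12.6 μmol/kg, dexamethasone 2.5 μmol/kg. Body and spleen weight loss recorded 24 h after three daily administrations; n=6/group.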

Data set [4] relates to Mus musculus. In words: Toxicity in Balb/c mouse model of hypereosinophilia assessed as reduction in spleen weight at 12.6 umol/kg, ip dosed daily 2 hrs before allergen challenge for 3 days and measured 24 hrs after last dose. Further details: scale not given: the % may be the effect or the level left. It is filed as organism-based. Conditions: in vivo. Put shortly:
as §2

Data set [5] is filed under the species Mus musculus. In words: animal or person. The conditions noted are these: Balb/c, ip, read-out: INH.
The target in data set [6] is T1, Stromal cell-derived factor 1. The experiment in a line: Binding affinity to Texas Red-labelled CXCL12 (unknown origin) assessed as inhibition of CXCL12-Texas Red binding to EGFP-labeled human CXCR4 expressed in HEK293 cell membranes at 30 uM pre-incubated for 1 hr by FRET-based binding assay. Put shortly:
as §1

For data set [7] the target is unchanged. The experiment in a line: Binding affinity to Texas Red-labelled CXCL12 (unknown origin) assessed as inhibition of CXCL12-Texas Red binding to EGFP-labeled human CXCR4 expressed in HEK293 cell membranes at 5 uM pre-incubated for 1 hr by FRET-based binding assay. The method in brief: as §1
The target is the same in data set [8]. The experiment in a line: Binding affinity to Texas Red-labelled CXCL12 (unknown origin) assessed as inhibition of CXCL12-Texas Red binding to EGFP-labeled human CXCR4 expressed in HEK293 cell membranes at 10 uM pre-incubated for 1 hr by FRET-based binding assay. Put shortly: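 FRET binding assay in EGFP-CXCR4 HEK-293 cells. Compound at 10 μM preincubated with CXCL12 before addition to the cells; binding read as EGFP emission at 510 nm after CXCL12-Texas Red addition. T134 (20 μM) used as control.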

Data set [9] has the same target. The experiment in a line: Binding affinity to Texas Red-labelled CXCL12 (unknown origin) assessed as inhibition of CXCL12-Texas Red binding to EGFP-labeled human CXCR4 expressed in HEK293 cell membranes pre-incubated for 1 hr by FRET-based binding assay. The method in brief: as §1

In brackets after ≈: the same amount, converted by molar mass. Activity calls are given as the source filed them. The calls are words filed in the database; no cut-off is given here.

T1 sequence (P48061 whole entry): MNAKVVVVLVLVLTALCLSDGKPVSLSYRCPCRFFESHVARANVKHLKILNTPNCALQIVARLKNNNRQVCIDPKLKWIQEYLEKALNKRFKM

Turning to `O=C(/C=C/c1ccc2c(c1)OCO2)c1ccc(Cl)cc1`, in data set [1], the solubility kinetic at 24 h, 5 µM was 2.31 µM (≈ 0.662 µg/mL). Besides, the inhibition in data set [2] is 25%.
Turning to `c1cc(CN2CCCNCCNCCCNCC2)ccc1CN1CCCNCCNCCCNCC1` [PLERIXAFOR], the Activity in data set [3] came out at 7.8%; in [4] it was 9.8%. For the same compound, the inhibition in vivo at 12.6 µmol/kg in [5] turned out to be 33%.
Regarding `COc1cc(/C=C/C(=O)c2ccc3ccccc3c2)ccc1O`, the inhibition in [6] was 5%. In data set [1], the solubility kinetic at 24 h, 5 µM was found to be 0.95 µM (≈ 0.289 µg/mL).
`COc1cc(-c2cc(-c3ccc(Cl)cc3)ncn2)ccc1O`: the solubility kinetic at 24 h, 5 µM in [1] is 4.29 µM (≈ 1.34 µg/mL). Also, the inhibition in data set [7] is 30%.
On to `COc1cc(/C=C2\CCc3cc(Cl)ccc3C2=O)ccc1O`, for which the inhibition in [8] was 70%. The solubility kinetic at 24 h, 5 µM in [1] is more than 5 µM.
As for `COc1cc(/C=C/C(=O)c2ccccc2)ccc1O`, the Ki in [9] is more than 10 µM. In addition, the inhibition result in [8] was “inactive”. Further, the solubility kinetic at 24 h, 5 µM in data set [1] was more than 5 µM.
Consider `COc1cc(/C=C/C(=O)c2ccc([N+](=O)[O-])cc2)ccc1O`, for which the inhibition in data set [6] turned out to be 30%. In addition, the solubility kinetic at 24 h, 5 µM in [1] was more than 5 µM.
